The structures appear in SMILES notation. In brackets after ≈: the same amount, converted by molar mass.

The record followed here is ChEMBL document CHEMBL4673212, “Investigation of synergistic antimicrobial effects of the drug combinations of meropenem and 1,2-benzisoselenazol-3(2H)-one derivatives on carbapenem-resistant Enterobacteriaceae producing NDM-1” (Eur J Med Chem, 2018).

Series [1] has as its system Escherichia coli. The series can be described thus: Synergistic antibacterial activity against Escherichia coli TG1 transformed with IncX3 plasmid expressing blaNDM-1 assessed as ratio of negative logarithm of fractional inhibitory concentration index to non-hydrogen atom in presence of meropenem incubated for overnight by CLSI protocol based assay. The format is functional. To be noted: time 12 hrs. An outline of the steps:
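In E. coli TG1 carrying the IncX3 blaNDM-1 plasmid, the FIC index was taken from overnight CLSI-based MICs of compound, meropenem and their 1:1 mass mixture, read by eye. Synergistic efficiency = −ln(FIC index) divided by the number of non-hydrogen atoms. At least triplicate assays.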

For series [2], the system named is Escherichia coli. The series can be described thus: Synergistic antibacterial activity against Escherichia coli TG1 transformed with IncX3 plasmid expressing blaNDM-1 assessed as fractional inhibitory concentration index in presence of meropenem incubated for overnight by CLSI protocol based assay. To be noted: time 12 hrs. The format is functional. In short, it runs like this: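 FIC index from MICs of compound alone, meropenem alone, and the 1:1 (mass) compound–meropenem combination, read by eye after overnight incubation in a CLSI-based assay. FIC index = MICcombo/MICcpd + MICcombo/MICMem. FIC index ≤0.5 counted as synergy. At least triplicate assays. Clinical NDM-1 isolates for 17-39; E. coli TG1 carrying the IncX3 blaNDM-1 plasmid for 15.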

Series [3] deals with Escherichia coli. The series can be described thus: Potentiation of meropenem-induced antibacterial activity against Escherichia coli TG1 transformed with IncX3 plasmid expressing blaNDM-1 assessed as bacterial growth inhibition by measuring meropenem MIC incubated for overnight by CLSI protocol based assay. The format is functional. The note with it: time 12 hrs.
Series [4] can be described thus: Growth inhibition of Escherichia coli TG1 transformed with IncX3 plasmid expressing blaNDM-1 incubated for overnight by CLSI protocol based assay. To be noted: 12 h.

Turning to `O=C(NCCn1[se]c2ccccc2c1=O)c1ccc(F)cc1F`, in series [1], the Ratio was determined as 0.013. In addition, in series [2], the “fractional inhibitory concentration index (FICI)” value is reported as 0.75. Besides, the values for the MIC in series [3] and in series [4] were 32 µg/mL and “>= 128 ug ml-1”, respectively.
The matching figures for `Cl.NCCn1[se]c2ccccc2c1=O`: -0.005, 1.063, 4 µg/mL and 4 µg/mL.
The matching figures for `O=C(NCCn1[se]c2ccccc2c1=O)c1cccs1`: 0.084, 0.188, 8 µg/mL and “>= 128 ug ml-1”.
In the same order, the values of `O=c1c2ccccc2[se]n1CCNCc1ccccc1` are 0.084, 0.188, 8 µg/mL and “>= 128 ug ml-1”.
Consider `CC(C)(CC(=O)NCCn1[se]c2ccccc2c1=O)C(F)(F)F`, for which the Ratio in series [1] stood at 0.073. The “fractional inhibitory concentration index (FICI)” value in series [2] is 0.188. Besides, the values for the MIC in series [3] and in series [4] were 8 µg/mL and “>= 128 ug ml-1”, respectively.
In the same order, the values of `COc1cccc(C(=O)n2[se]c3ccccc3c2=O)c1` are 0.084, 0.188, 8 µg/mL and “>= 128 ug ml-1”.
The matching figures for `O=C1CC[Se]N1c1ccccc1`: 0.024, 0.75, 32 µg/mL and “>= 128 ug ml-1”.
In the same order, the values of `O=c1c2ccccc2[se]n1CCN1CCCCC1` are 0.054, 0.375, 16 µg/mL and “>= 128 ug ml-1”.
For `CC(C)(OC(=O)NCCCn1[se]c2ccccc2c1=O)C(F)(F)F`, the Ratio in series [1] amounted to 0.07. Also, the “fractional inhibitory concentration index (FICI)” value in series [2] came to 0.188. Also, the figures for the MIC in series [3] and in series [4] were 8 µg/mL and “>= 128 ug ml-1”, respectively.
The matching figures for `O=c1c2ccccc2[se]n1Cc1ccccc1`: 0.058, 0.375, 8 µg/mL and 32 µg/mL (≈ 111 µM).
In the same order, the values of `O=c1c2ccccc2[se]n1CCC1CCOCC1` are 0.084, 0.188, 8 µg/mL and “>= 128 ug ml-1”.
The matching figures for `CC(C)c1ccc(-n2[se]c3ccccc3c2=O)cc1`: 0.052, 0.375, 16 µg/mL and “>= 128 ug ml-1”.
`CC(C)(C)OC(=O)NCCCn1[se]c2ccccc2c1=O`: in series [1], the Ratio was 0.08. For the same molecule, the “fractional inhibitory concentration index (FICI)” value in series [2] turned out to be 0.188. Moreover, the MIC is 8 µg/mL in series [3] and “>= 128 ug ml-1” in series [4].
The matching figures for `O=C(O)c1cccc(-n2[se]c3ccccc3c2=O)c1`: 0.052, 0.375, 8 µg/mL and 32 µg/mL (≈ 101 µM).
The matching figures for `O=C(O)c1ccc(-n2[se]c3ccccc3c2=O)cc1`: 0.109, 0.125, 4 µg/mL and 64 µg/mL (≈ 201 µM).
For the molecule `CC1CN(CCn2[se]c3ccccc3c2=O)CC(C)O1` (stereo not drawn), in series [1], the Ratio came to 0.049. The “fractional inhibitory concentration index (FICI)” value in series [2] is recorded as 0.375. The MIC in series [3] is 16 µg/mL; in series [4] it was “>= 128 ug ml-1”.
As for `O=C(NCCn1[se]c2ccccc2c1=O)c1ccccc1`, the Ratio in series [1] stood at 0.047. In addition, the “fractional inhibitory concentration index (FICI)” value in series [2] was determined as 0.375. The figures for the MIC in series [3] and in series [4] were 16 µg/mL and “>= 128 ug ml-1”, respectively.
In the same order, the values of `CCN1CCC[C@@H]1Cn1[se]c2ccccc2c1=O` are 0.039, 0.5, 16 µg/mL and 64 µg/mL (≈ 207 µM).
The matching figures for `O=c1c2ccccc2[se]n1Cc1cccc(N2CCCCC2)c1`: 0.043, 0.375, 16 µg/mL and “>= 128 ug ml-1”.
For the molecule `Cc1ccc(C(=O)NCCn2[se]c3ccccc3c2=O)cc1`, the Ratio in series [1] was 0.076. Besides, the “fractional inhibitory concentration index (FICI)” value in series [2] came to 0.188. The figures for the MIC in series [3] and in series [4] were 8 µg/mL and “>= 128 ug ml-1”, respectively.
In the same order, the values of `O=c1c2ccccc2[se]n1-c1ccncc1` are 0.018, 0.75, 32 µg/mL and “>= 128 ug ml-1”.
In the same order, the values of `C#CCn1[se]c2ccccc2c1=O` are 0.107, 0.25, 8 µg/mL and 64 µg/mL (≈ 271 µM).
In the same order, the values of `CCN1CCC[C@H]1Cn1[se]c2ccccc2c1=O` are 0.039, 0.5, 16 µg/mL and 64 µg/mL (≈ 207 µM).
In the case of `C[C@H](C(=O)N[C@H](C)C(=O)O)n1[se]c2ccccc2c1=O`, the Ratio in series [1] came out at 0.049. The “fractional inhibitory concentration index (FICI)” value in series [2] is given as 0.375. The values for the MIC in series [3] and in series [4] were 16 µg/mL and “>= 128 ug ml-1”, respectively.
With `O=c1c2ccccc2[se]n1C1CCCCC1`, the Ratio in series [1] was 0.087. Besides, the “fractional inhibitory concentration index (FICI)” value in series [2] was determined as 0.25. Also, the MIC in series [3] turned out to be 8 µg/mL; in series [4], 64 µg/mL (≈ 228 µM).
In the same order, the values of `CC(C)(C)CC(=O)NCCn1[se]c2ccccc2c1=O` are 0.084, 0.188, 8 µg/mL and “>= 128 ug ml-1”.
In series [4], `C[C@@H](O)[C@H]1C(=O)N2C(C(=O)O)=C(S[C@@H]3CN[C@H](C(=O)N(C)C)C3)[C@H](C)[C@H]12` [MEROPENEM] came in with an MIC of 64 µg/mL (≈ 167 µM).
Regarding `COP(=O)(NCCn1[se]c2ccccc2c1=O)OC`, the Ratio in series [1] was 0.084. The “fractional inhibitory concentration index (FICI)” value in series [2] was 0.188. The MIC in series [3] is 8 µg/mL; in series [4], “>= 128 ug ml-1”.
In the same order, the values of `O=C(NCCn1[se]c2ccccc2c1=O)OCc1ccccc1` are 0.043, 0.375, 16 µg/mL and “>= 128 ug ml-1”.
With `COc1ccc(-n2[se]c3ccccc3c2=O)cc1Cl`, in series [1], the Ratio came to 0.015. Besides, the “fractional inhibitory concentration index (FICI)” value in series [2] is reported as 0.75. For the same molecule, the MIC in series [3] is 32 µg/mL; in series [4] it was “>= 128 ug ml-1”.
Turning to `Cl.NCCCn1[se]c2ccccc2c1=O`, the Ratio in series [1] is on record as 0.091. Moreover, the “fractional inhibitory concentration index (FICI)” value in series [2] is 0.281. The values for the MIC in series [3] and in series [4] were 2 µg/mL and 8 µg/mL, respectively.
The matching figures for `COc1ccc(-n2[se]c3ccccc3c2=O)cc1`: 0.054, 0.375, 16 µg/mL and “>= 128 ug ml-1”.
In the same order, the values of `O=c1c2ccccc2[se]n1S(=O)(=O)c1ccc(Cl)cc1` are 0.049, 0.375, 16 µg/mL and “>= 128 ug ml-1”.
Take `O=c1c2ccccc2[se]n1CCCn1ccnc1`: the Ratio in series [1] turned out to be 0.054. Also, the “fractional inhibitory concentration index (FICI)” value in series [2] worked out at 0.375. Besides, the MIC in series [3] was 16 µg/mL; in series [4] it was “>= 128 ug ml-1”.
On to `CCCC[n+]1ccn(CCCn2[se]c3ccccc3c2=O)c1`, for which, in series [1], the Ratio was 0.076. Besides, in series [2], the “fractional inhibitory concentration index (FICI)” value is listed as 0.188. For the same molecule, the MIC is 8 µg/mL in series [3] and “>= 128 ug ml-1” in series [4].
The matching figures for `O=c1c2ccccc2[se]n1-c1ccc(Cl)cc1`: 0.139, 0.094, 4 µg/mL and “>= 128 ug ml-1”.
The matching figures for `O=C(O)Cn1[se]c2ccccc2c1=O`: 0.091, 0.281, 2 µg/mL and 8 µg/mL (≈ 31.2 µM).
In the same order, the values of `CN(C)CCn1[se]c2ccccc2c1=O` are 0.065, 0.375, 16 µg/mL and “>= 128 ug ml-1”.
With `O=c1c2ccccc2[se]n1Cc1cccc(-c2ccccc2)c1`, the Ratio in series [1] was found to be 0.043. The “fractional inhibitory concentration index (FICI)” value in series [2] was 0.375. The values for the MIC in series [3] and in series [4] were 16 µg/mL and “>= 128 ug ml-1”, respectively.
